Tests used:
[1] = target: Serine/threonine-protein kinase B-raf (Homo sapiens, UniProt P15056, V600E); test: Inhibition of full length B-Raf V600E mutant
[2] = Inhibition of basal ERK phosphorylation in human MALME-3M cells; type: cell-based
[3] = target: T1, Aurora kinase A (Homo sapiens) (UniProt O14965); test: Inhibition of aurora A at 1 uM
T1 sequence (whole entry): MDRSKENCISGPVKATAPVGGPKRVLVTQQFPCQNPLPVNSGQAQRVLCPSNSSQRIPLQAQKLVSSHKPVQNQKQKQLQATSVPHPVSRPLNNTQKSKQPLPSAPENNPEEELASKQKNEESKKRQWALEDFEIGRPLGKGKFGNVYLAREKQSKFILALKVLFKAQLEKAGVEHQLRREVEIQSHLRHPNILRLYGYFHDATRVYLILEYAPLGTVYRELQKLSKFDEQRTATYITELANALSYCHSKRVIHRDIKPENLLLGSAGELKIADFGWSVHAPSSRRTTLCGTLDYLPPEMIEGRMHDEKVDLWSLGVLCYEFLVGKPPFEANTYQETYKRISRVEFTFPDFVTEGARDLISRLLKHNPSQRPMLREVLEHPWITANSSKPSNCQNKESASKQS
Procedure, shortened: (§1)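 Kinase selectivity panel reported as percent inhibition of each kinase at a single test-compound concentration. Values are means of at least two experiments.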

[4] = target: Tyrosine-protein kinase Fgr (Homo sapiens) (UniProt P09769); test: Inhibition of FGR at 1 uM; procedure, shortened: as §1
[5] = target: Receptor-type tyrosine-protein kinase FLT3 (Homo sapiens) (UniProt P36888); test: Inhibition of FLT3 at 1 uM; procedure, shortened: as §1
[6] = target: Tyrosine-protein kinase Lck (Homo sapiens) (UniProt P06239); test: Inhibition of LCK at 1 uM; procedure, shortened: as §1
[7] = target: Protein-tyrosine kinase 6 (Homo sapiens) (UniProt Q13882); test: Inhibition of PTK6 at 1 uM; procedure, shortened: as §1
[8] = target: Proto-oncogene tyrosine-protein kinase Src (Homo sapiens) (UniProt P12931); test: Inhibition of SRC at 1 uM; procedure, shortened: as §1
[9] = target: Tyrosine-protein kinase Srms (Homo sapiens) (UniProt Q9H3Y6); test: Inhibition of SRMS at 1 uM; procedure, shortened: as §1
Sequence of Tyrosine-protein kinase Srms (Homo sapiens) (Q9H3Y6 whole entry): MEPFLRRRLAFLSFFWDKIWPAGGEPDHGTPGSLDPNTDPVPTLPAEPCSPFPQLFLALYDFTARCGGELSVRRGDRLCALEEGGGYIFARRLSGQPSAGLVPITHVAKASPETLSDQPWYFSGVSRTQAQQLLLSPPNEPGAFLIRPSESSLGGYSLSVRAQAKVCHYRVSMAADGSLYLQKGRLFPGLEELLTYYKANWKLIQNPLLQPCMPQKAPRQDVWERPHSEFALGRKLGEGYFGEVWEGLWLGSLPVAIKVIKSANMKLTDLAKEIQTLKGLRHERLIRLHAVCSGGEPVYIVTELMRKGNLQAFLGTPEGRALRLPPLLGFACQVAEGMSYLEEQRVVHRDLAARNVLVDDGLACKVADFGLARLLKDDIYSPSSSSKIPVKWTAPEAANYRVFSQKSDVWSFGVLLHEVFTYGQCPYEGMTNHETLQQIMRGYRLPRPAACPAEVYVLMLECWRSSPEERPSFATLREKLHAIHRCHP

Sequence of Serine/threonine-protein kinase B-raf (P15056 2-766 V600E limits assumed): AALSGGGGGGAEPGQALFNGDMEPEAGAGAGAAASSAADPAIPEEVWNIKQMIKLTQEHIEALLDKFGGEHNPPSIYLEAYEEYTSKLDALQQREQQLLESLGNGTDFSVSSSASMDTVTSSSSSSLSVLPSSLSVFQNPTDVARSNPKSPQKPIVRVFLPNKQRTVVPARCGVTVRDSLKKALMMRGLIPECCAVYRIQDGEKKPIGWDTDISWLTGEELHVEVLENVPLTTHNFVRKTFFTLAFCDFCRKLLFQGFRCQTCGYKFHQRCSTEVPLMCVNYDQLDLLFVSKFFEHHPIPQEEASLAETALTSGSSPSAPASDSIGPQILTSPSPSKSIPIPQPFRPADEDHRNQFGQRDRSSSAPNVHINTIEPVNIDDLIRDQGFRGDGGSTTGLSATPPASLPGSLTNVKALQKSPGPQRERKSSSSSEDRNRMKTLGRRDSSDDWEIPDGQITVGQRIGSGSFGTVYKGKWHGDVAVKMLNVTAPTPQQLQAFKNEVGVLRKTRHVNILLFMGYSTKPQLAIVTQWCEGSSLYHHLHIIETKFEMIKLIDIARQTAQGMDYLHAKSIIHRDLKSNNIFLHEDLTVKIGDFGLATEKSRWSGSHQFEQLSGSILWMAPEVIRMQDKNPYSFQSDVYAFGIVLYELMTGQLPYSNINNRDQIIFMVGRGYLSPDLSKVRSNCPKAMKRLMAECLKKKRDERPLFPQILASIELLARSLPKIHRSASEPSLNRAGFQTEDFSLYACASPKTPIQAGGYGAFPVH
Sequence of Tyrosine-protein kinase Lck (Homo sapiens) (P06239 2-509 limits assumed): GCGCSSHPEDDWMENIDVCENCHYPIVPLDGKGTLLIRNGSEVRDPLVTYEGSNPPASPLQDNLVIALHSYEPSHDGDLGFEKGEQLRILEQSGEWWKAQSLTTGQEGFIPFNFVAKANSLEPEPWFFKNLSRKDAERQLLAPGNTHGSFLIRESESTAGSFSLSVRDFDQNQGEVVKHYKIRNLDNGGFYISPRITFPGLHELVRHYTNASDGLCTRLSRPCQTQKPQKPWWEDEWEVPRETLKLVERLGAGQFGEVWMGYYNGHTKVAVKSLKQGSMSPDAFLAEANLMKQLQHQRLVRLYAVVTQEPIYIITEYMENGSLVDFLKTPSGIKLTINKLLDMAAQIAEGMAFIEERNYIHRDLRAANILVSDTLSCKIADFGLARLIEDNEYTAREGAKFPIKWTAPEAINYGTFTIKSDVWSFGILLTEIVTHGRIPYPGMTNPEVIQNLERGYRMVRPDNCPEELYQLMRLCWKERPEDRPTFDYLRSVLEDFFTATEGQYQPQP
Sequence of Proto-oncogene tyrosine-protein kinase Src (Homo sapiens) (P12931 2-536 limits assumed): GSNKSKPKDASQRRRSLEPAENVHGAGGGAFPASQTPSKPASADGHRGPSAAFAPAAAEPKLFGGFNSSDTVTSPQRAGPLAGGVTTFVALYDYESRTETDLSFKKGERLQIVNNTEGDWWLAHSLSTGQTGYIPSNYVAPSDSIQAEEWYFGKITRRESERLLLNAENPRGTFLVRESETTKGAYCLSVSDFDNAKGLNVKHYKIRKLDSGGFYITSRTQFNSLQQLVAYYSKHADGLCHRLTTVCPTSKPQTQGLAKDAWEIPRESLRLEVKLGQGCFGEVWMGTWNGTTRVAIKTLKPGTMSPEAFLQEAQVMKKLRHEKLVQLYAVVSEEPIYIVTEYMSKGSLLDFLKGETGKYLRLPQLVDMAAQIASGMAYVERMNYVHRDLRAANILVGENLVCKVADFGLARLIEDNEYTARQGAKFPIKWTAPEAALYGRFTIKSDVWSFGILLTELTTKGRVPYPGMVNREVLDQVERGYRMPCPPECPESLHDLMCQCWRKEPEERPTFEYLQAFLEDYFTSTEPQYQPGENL
Sequence of Tyrosine-protein kinase Fgr (Homo sapiens) (P09769 2-529 limits assumed): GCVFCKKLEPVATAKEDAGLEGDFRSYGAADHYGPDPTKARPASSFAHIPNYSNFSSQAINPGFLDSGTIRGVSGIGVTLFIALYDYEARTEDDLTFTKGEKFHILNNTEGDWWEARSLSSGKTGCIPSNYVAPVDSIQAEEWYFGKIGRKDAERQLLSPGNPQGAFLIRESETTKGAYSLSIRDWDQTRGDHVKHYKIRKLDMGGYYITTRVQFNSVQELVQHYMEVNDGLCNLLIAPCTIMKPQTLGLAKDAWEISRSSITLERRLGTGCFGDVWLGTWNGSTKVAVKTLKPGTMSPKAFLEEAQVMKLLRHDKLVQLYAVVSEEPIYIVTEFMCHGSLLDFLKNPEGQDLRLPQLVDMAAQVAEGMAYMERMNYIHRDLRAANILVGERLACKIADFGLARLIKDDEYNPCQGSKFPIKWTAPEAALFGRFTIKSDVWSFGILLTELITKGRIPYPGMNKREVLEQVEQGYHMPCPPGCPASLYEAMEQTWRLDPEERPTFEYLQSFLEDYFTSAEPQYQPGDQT
Sequence of Receptor-type tyrosine-protein kinase FLT3 (Homo sapiens) (P36888 whole entry): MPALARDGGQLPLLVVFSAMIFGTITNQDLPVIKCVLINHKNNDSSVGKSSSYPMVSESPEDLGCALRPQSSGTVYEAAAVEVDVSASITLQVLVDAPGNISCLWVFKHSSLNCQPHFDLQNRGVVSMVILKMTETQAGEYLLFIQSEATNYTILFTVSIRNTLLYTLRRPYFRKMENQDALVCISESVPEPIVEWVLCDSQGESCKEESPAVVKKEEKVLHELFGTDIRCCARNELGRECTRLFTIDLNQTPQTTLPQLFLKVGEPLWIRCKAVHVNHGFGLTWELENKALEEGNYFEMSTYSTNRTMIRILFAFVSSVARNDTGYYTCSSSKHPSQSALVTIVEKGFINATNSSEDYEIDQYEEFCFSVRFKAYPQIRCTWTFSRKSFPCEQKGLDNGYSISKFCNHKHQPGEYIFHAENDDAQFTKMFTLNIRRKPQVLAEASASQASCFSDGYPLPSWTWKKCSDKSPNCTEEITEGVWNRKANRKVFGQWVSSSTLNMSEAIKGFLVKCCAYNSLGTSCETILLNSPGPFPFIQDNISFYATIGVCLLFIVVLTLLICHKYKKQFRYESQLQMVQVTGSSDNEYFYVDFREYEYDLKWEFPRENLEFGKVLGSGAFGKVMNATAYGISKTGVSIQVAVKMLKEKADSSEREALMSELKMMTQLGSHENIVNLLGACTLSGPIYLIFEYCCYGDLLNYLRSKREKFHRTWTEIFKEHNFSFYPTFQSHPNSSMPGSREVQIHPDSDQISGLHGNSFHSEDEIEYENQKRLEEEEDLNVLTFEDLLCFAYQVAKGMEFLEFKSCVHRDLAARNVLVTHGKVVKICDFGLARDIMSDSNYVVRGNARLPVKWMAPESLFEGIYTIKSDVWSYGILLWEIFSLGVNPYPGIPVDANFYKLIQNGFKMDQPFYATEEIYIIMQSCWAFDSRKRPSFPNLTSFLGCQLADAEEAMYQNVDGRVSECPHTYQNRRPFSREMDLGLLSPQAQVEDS
Sequence of Protein-tyrosine kinase 6 (Homo sapiens) (Q13882 whole entry, looked up): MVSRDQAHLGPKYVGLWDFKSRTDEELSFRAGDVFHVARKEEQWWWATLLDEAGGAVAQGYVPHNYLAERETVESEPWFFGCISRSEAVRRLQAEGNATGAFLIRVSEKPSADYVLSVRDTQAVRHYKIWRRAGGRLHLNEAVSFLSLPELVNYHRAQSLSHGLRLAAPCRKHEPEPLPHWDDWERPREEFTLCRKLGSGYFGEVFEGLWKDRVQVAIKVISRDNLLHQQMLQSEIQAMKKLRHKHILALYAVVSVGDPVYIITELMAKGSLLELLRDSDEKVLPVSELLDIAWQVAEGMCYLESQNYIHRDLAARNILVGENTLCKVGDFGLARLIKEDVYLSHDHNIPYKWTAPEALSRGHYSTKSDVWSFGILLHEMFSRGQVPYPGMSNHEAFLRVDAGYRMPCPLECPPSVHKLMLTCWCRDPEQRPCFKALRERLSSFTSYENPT

SMILES	IC50 [1]	IC50 [2]	further results
CCCS(=O)(=O)Nc1ccc(Cl)c(C(=O)Nc2cnc3[nH]ccc3c2)c1Cl	8.3 nM	206 nM	
COc1n[nH]c2ncc(NC(=O)c3c(F)ccc(NS(=O)(=O)c4cccc(F)c4)c3F)cc12	0.7 nM	12 nM	inhibition [3]: 52%; inhibition [4]: 98%; inhibition [5]: 77%; inhibition [6]: 96%; inhibition [7]: 101%; inhibition [8]: 77%; inhibition [9]: 98%
CCCS(=O)(=O)Nc1cc(F)cc(C(=O)Nc2cnc3[nH]ccc3c2)c1F	76 nM	400 nM	
COc1n[nH]c2ncc(NC(=O)c3c(F)ccc(NS(=O)(=O)c4ccco4)c3F)cc12	0.7 nM	66 nM	
CCN(C)S(=O)(=O)Nc1ccc(F)c(C(=O)Nc2cnc3[nH]ccc3c2)c1F	400 nM	340 nM	
CCCS(=O)(=O)Nc1ccc(F)c(C(=O)Nc2cnc3[nH]cc(Br)c3c2)c1F		39 nM	
CCCS(=O)(=O)Nc1ccc(F)c(C(=O)Nc2cnc3[nH]nc(Br)c3c2)c1F		44 nM	
CCCS(=O)(=O)Nc1ccc(F)c(C(=O)Nc2cnc3[nH]cc(C(F)(F)F)c3c2)c1F	6.2 nM	230 nM	
CCCS(=O)(=O)Nc1ccc(Cl)c(C(=O)Nc2cnc3[nH]ccc3c2)c1	88 nM	2100 nM	
COc1n[nH]c2ncc(NC(=O)c3c(F)ccc(NS(=O)(=O)c4ccccc4F)c3F)cc12	1.8 nM	9.1 nM	
CCCS(=O)(=O)Nc1cccc(C(=O)Nc2cnc3[nH]ccc3c2)c1F	87 nM	290 nM	
COc1n[nH]c2ncc(NC(=O)c3c(F)ccc(NS(=O)(=O)c4ccccc4)c3F)cc12		17 nM	
O=C(Nc1cnc2[nH]ccc2c1)c1c(F)ccc(NS(=O)(=O)N2CCCC2)c1F	120 nM	170 nM	
CCCS(=O)(=O)Nc1ccc(F)c(C(=O)Nc2cnc3[nH]nc(C)c3c2)c1F		86 nM	
CCCS(=O)(=O)Nc1cc(F)c(F)c(C(=O)Nc2cnc3[nH]ccc3c2)c1F	19 nM	410 nM	
O=C(Nc1cnc2[nH]ccc2c1)c1c(F)ccc(NS(=O)(=O)CCCF)c1F	19 nM	75 nM	
CCCS(=O)(=O)Nc1ccc(F)c(C(=O)Nc2cnc3[nH]ccc3c2)c1F		94 nM	
O=C(Nc1cnc2[nH]ccc2c1)c1c(F)ccc(NS(=O)(=O)CC2CC2)c1F	29 nM	230 nM	

SMILES	IC50 [1]	IC50 [2]	further results
COc1n[nH]c2ncc(NC(=O)c3c(F)ccc(NS(=O)(=O)c4ccc(F)cc4)c3F)cc12	46 nM	340 nM	
CCCS(=O)(=O)Nc1ccc(F)c(C(=O)Nc2cnc3[nH]ccc3c2)c1	210 nM		
CCCS(=O)(=O)Nc1ccc(F)c(C(=O)Nc2cnc3[nH]cc(CC)c3c2)c1F	19 nM	290 nM	
CCCS(=O)(=O)Nc1ccc(F)c(C(=O)Nc2cnc3[nH]ccc3c2)c1C	680 nM		
O=C(Nc1cnc2[nH]ccc2c1)c1c(F)ccc(NS(=O)(=O)CCC(F)(F)F)c1F	33 nM	270 nM	
O=C(Nc1cnc2[nH]ccc2c1)c1c(F)ccc(NS(=O)(=O)CC(F)(F)F)c1F	38 nM	2600 nM	
CCCS(=O)(=O)Nc1ccc(F)c(C(=O)Nc2cnc3[nH]nc(OC)c3c2)c1F		19 nM	inhibition [3]: 1%; inhibition [4]: 88%; inhibition [5]: 52%; inhibition [6]: 56%; inhibition [7]: 83%; inhibition [8]: 22%; inhibition [9]: 94%
CCCS(=O)(=O)Nc1ccc(Cl)c(C(=O)Nc2cnc3[nH]ccc3c2)c1F	17 nM	190 nM	
CCCS(=O)(=O)Nc1ccc(C)c(C(=O)Nc2cnc3[nH]ccc3c2)c1F	170 nM	1400 nM	
CC(C)CS(=O)(=O)Nc1ccc(F)c(C(=O)Nc2cnc3[nH]ccc3c2)c1F	140 nM	200 nM	
CCCS(=O)(=O)Nc1ccc(F)c(C(=O)Nc2cnc3[nH]ncc3c2)c1F		62 nM	
COc1n[nH]c2ncc(NC(=O)c3c(F)ccc(NS(=O)(=O)c4cc(F)ccc4F)c3F)cc12	1 nM	20 nM	
CCCCS(=O)(=O)Nc1ccc(F)c(C(=O)Nc2cnc3[nH]ccc3c2)c1F	40 nM	120 nM	
COc1n[nH]c2ncc(NC(=O)c3c(F)ccc(NS(=O)(=O)c4ccccn4)c3F)cc12	16 nM	280 nM	
O=C(Nc1cnc2[nH]ccc2c1)c1c(F)ccc(NS(=O)(=O)C2CC2)c1F	99 nM	710 nM	
COc1n[nH]c2ncc(NC(=O)c3c(F)ccc(NS(=O)(=O)c4cccnc4)c3F)cc12	0.5 nM	83 nM	
CN(C)S(=O)(=O)Nc1ccc(F)c(C(=O)Nc2cnc3[nH]ccc3c2)c1F	200 nM	260 nM	

Second part, led by results:

IC50 [1]	IC50 [2]	SMILES	further results
3.5 nM	76 nM	CCCS(=O)(=O)Nc1ccc(F)c(C(=O)Nc2cnc3[nH]nc(OCC4CCC4)c3c2)c1F	
63 nM	170 nM	COc1n[nH]c2ncc(NC(=O)c3c(F)ccc(NS(=O)(=O)C4CC4)c3F)cc12	
150 nM	350 nM	CCCS(=O)(=O)Nc1ccc(F)c(C(=O)Nc2cnc3[nH]nc(OC)c3c2)c1	
16 nM	62 nM	CCCS(=O)(=O)Nc1ccc(F)c(C(=O)Nc2cnc3[nH]cc(C)c3c2)c1F	
61 nM	250 nM	CCCS(=O)(=O)Nc1ccc(Cl)c(C(=O)Nc2cnc3[nH]nc(OC)c3c2)c1	
18 nM	180 nM	CCNS(=O)(=O)Nc1ccc(F)c(C(=O)Nc2cnc3[nH]nc(OC)c3c2)c1F	
2.3 nM	100 nM	CCCS(=O)(=O)Nc1cc(F)c(F)c(C(=O)Nc2cnc3[nH]nc(OC)c3c2)c1F	
1.8 nM	36 nM	CCCS(=O)(=O)Nc1ccc(F)c(C(=O)Nc2cnc3[nH]nc(I)c3c2)c1F	
6.9 nM	62 nM	CCCS(=O)(=O)Nc1ccc(F)c(C(=O)Nc2cnc3[nH]nc(O[C@@H]4CCOC4)c3c2)c1F	
2.2 nM	60 nM	CCCS(=O)(=O)Nc1ccc(F)c(C(=O)Nc2cnc3[nH]cc(I)c3c2)c1F	
13 nM	500 nM	COc1n[nH]c2ncc(NC(=O)c3c(F)ccc(NS(=O)(=O)NCC(F)F)c3F)cc12	
2.4 nM	12 nM	CCCS(=O)(=O)Nc1ccc(F)c(C(=O)Nc2cnc3[nH]nc(OCC)c3c2)c1F	
7.5 nM	80 nM	CCCS(=O)(=O)Nc1cc(F)cc(C(=O)Nc2cnc3[nH]nc(OC)c3c2)c1F	
4.5 nM	11 nM	COc1n[nH]c2ncc(NC(=O)c3c(F)ccc(NS(=O)(=O)CC(C)C)c3F)cc12	
110 nM	180 nM	CCCS(=O)(=O)Nc1ccc(F)c(C(=O)Nc2cnc3[nH]nc(OC)c3c2)c1OC	
530 nM		CCCS(=O)(=O)Nc1ccc(F)c(C(=O)Nc2cnc3[nH]nc(OC)c3c2)c1C(F)(F)F	
2600 nM		CCCS(=O)(=O)Nc1ccc(OC)c(C(=O)Nc2cnc3[nH]nc(OC)c3c2)c1F	

IC50 [1]	IC50 [2]	SMILES	further results
13 nM	38 nM	CCCS(=O)(=O)Nc1cccc(C(=O)Nc2cnc3[nH]nc(OC)c3c2)c1F	
29 nM	28 nM	CCN(C)S(=O)(=O)Nc1ccc(F)c(C(=O)Nc2cnc3[nH]nc(OC)c3c2)c1F	
1.3 nM	13 nM	COc1n[nH]c2ncc(NC(=O)c3c(F)ccc(NS(=O)(=O)CCCF)c3F)cc12	
9.2 nM	84 nM	CCCS(=O)(=O)Nc1ccc(F)c(C(=O)Nc2cnc3[nH]nc(CC)c3c2)c1F	
190 nM	830 nM	COc1n[nH]c2ncc(NC(=O)c3c(F)ccc(NS(=O)(=O)Cc4ccccc4)c3F)cc12	
5.8 nM	280 nM	CCCS(=O)(=O)Nc1ccc(F)c(C(=O)Nc2cnc3[nH]nc(C(F)(F)F)c3c2)c1F	
	> 10000 nM	COc1n[nH]c2ncc(NC(=O)c3c(F)ccc(NS(=O)(=O)c4cn(C)cn4)c3F)cc12	
17 nM	31 nM	COc1n[nH]c2ncc(NC(=O)c3c(F)ccc(NS(=O)(=O)CC4CC4)c3F)cc12	
25 nM	62 nM	CCS(=O)(=O)Nc1ccc(F)c(C(=O)Nc2cnc3[nH]nc(OC)c3c2)c1F	
110 nM	630 nM	COc1n[nH]c2ncc(NC(=O)c3c(F)ccc(NS(=O)(=O)NC(C)C)c3F)cc12	
	20 nM	CCCS(=O)(=O)Nc1ccc(Cl)c(C(=O)Nc2cnc3[nH]nc(OC)c3c2)c1F	
0.2 nM	30 nM	COc1n[nH]c2ncc(NC(=O)c3c(F)ccc(NS(=O)(=O)c4cccs4)c3F)cc12	
4.2 nM	43 nM	CCCS(=O)(=O)Nc1ccc(F)c(C(=O)Nc2cnc3[nH]nc(OCC4COC4)c3c2)c1F	
1.4 nM	40 nM	CCCS(=O)(=O)Nc1ccc(Cl)c(C(=O)Nc2cnc3[nH]nc(OC)c3c2)c1Cl	
5.3 nM	28 nM	CCCS(=O)(=O)Nc1ccc(F)c(C(=O)Nc2cnc3[nH]nc(OCC(F)(F)F)c3c2)c1F	
18 nM	63 nM	COc1n[nH]c2ncc(NC(=O)c3c(F)ccc(NS(=O)(=O)N(C)C)c3F)cc12	
